ChEMBL document CHEMBL4257581, “Discovery of Small Molecule Splicing Modulators of Survival Motor Neuron-2 (SMN2) for the Treatment of Spinal Muscular Atrophy (SMA)” (J Med Chem, 2018)
Values belong to the compound of their own block, whether it stands above or below them.

Columns and labels:
Mus musculus = organism: Mus musculus; assay: Stabilization of SMN2 mRNA in mouse myoblasts assessed as increase in SMN protein level by ELISA relative to DMSO control
[1] = Oral bioavailability in Sprague-Dawley rat at 10 mg/kg; format: ADME, organism-based; conditions: in vivo
[2] = Clearance in Sprague-Dawley rat at 1 mg/kg, iv or 10 mg/kg, po; format: ADME, organism-based; conditions: in vivo
[3] = Lipophilicity, log D of the compound at pH 7.4; format: physicochemical; conditions: buffer
[4] = Permeability of the compound at 5 uM after 4 hrs by PAMPA; format: ADME
[5] = AUC in Sprague-Dawley rat at 1 mg/kg, iv or 10 mg/kg, po; format: ADME, organism-based; conditions: in vivo
[6] = Drug level in Sprague-Dawley rat brain at 1 mg/kg, iv or 10 mg/kg, po after 7 hrs; format: ADME, organism-based; conditions: read-out: Drug uptake
[7] = Intrinsic clearance in rat liver microsomes at 1 uM up to 30 mins in presence of NADPH by LC-MS/MS analysis; format: ADME, microsome; conditions: read-out: CLH
[8] = Half life in mouse at 1 mg/kg, iv or 10 mg/kg, po; format: ADME, organism-based; conditions: in vivo
Outline: (§1)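 Mouse PK with dosing at 1 mg/kg i.v. and 10 mg/kg p.o.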

[9] = Clearance in mouse at 1 mg/kg, iv or 10 mg/kg, po; format: ADME, organism-based; conditions: in vivo; outline: as §1
[10] = AUC in mouse plasma at 10 mg/kg, po; format: ADME, organism-based
Outline: (§2)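 Mouse PK: oral arm dosed at 10 mg/kg p.o. alongside a 1 mg/kg i.v. arm. Plasma and brain AUC were taken from the oral arm.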

[11] = Oral bioavailability in mouse at 10 mg/kg; format: ADME, organism-based; conditions: in vivo; outline: as §2
[12] = AUC in mouse brain at 10 mg/kg, po; format: ADME, organism-based; outline: as §2
[13] = Dissociation constant, pKa of the compound; format: physicochemical
Homo sapiens = organism: Homo sapiens; assay: Stabilization of SMN2 mRNA in human spinal muscular atrophy patient derived fibroblasts by ELISA
[14] = Solubility of the compound at pH 6.8; format: physicochemical; conditions: buffer
[15] = Plasma clearance in C57BL/6 mouse at 1 mg/kg, iv or 5 mg/kg, po; format: ADME, organism-based
Outline: (§3)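 Mice received single doses of 1 mg/kg i.v. or 5 mg/kg p.o. (n = 2). The vehicle was 10% 0.1 N HCl, 10% PG, 25 (20%) Solutol and 100 mM pH 5 citrate buffer. Plasma was sampled for PK parameters.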

[16] = AUC (0 to 7 hrs) in C57BL/6 mouse plasma at 1 mg/kg, iv or 5 mg/kg, po; format: ADME, organism-based; outline: as §3
[17] = Drug level in brain in C57BL/6 mouse brain at 1 mg/kg, iv or 5 mg/kg, po; format: ADME, organism-based; conditions: in vivo, read-out: Drug uptake
[18] = Intrinsic clearance in mouse liver microsomes at 1 uM up to 30 mins in presence of NADPH by LC-MS/MS analysis; format: ADME, microsome; conditions: read-out: CLH
[19] = Oral bioavailability in C57BL/6 mouse at 5 mg/kg; format: ADME, organism-based; conditions: in vivo; outline: as §3
[20] = Drug level in mouse brain at 10 mg/kg, po after 7 hrs; format: ADME, organism-based; conditions: read-out: Drug uptake
Outline: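 Mouse PK at 10 mg/kg p.o. Brain concentration was measured at a single time point, 7 h after the oral dose.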

SMILES: CN(c1ccc(-c2cc3ccccc3s2)nn1)C1CC(C)(C)NC(C)(C)C1
microsomal CLint at 1 µM [7]: 40 µL/min/mg
half-life [8]: 3.2 h
logD [3]: 3.4
clearance [9]: 100 mL/min/kg
AUC [10]: 4.9 µM·h
bioavailability [11]: 100%
AUC [12]: 17.4 µM·h

SMILES: CN(c1ccc(-c2cc3ccccc3cc2O)nn1)C1CC(C)(C)NC(C)(C)C1
microsomal CLint at 1 µM [7]: 17 µL/min/mg
half-life [8]: 3.7 h
logD [3]: 4
clearance [9]: 56 mL/min/kg
AUC [10]: 16.9 µM·h
bioavailability [11]: 100%
AUC [12]: 36.7 µM·h
fold change (FC) (Mus musculus): 2.4 to 2.5

SMILES: CN(c1ccc(-c2ccc(-c3cn[nH]c3)cc2O)nn1)C1CC(C)(C)NC(C)(C)C1
bioavailability [1]: 53%
clearance [2]: 22 mL/min/kg
logD [3]: 2.92
log(permeability) [4]: -5.4
AUC [5]: 2.3 µM·h
concentration at 7 h [6]: 58 nM
fold change (FC) (Mus musculus): 3.1

SMILES: CN(c1ccc(-c2cc3cnccc3cc2O)nn1)C1CC(C)(C)NC(C)(C)C1
bioavailability [1]: 100%
clearance [2]: 57 mL/min/kg
logD [3]: 3.07
log(permeability) [4]: -4.3
AUC [5]: 1.35 µM·h
concentration at 7 h [6]: 630 nM
fold change (FC) (Mus musculus): 2.6

SMILES: CN(c1ccc(-c2ccc(-n3cccn3)cc2O)nn1)C1CC(C)(C)NC(C)(C)C1
pKa [13]: 10.3
logD [3]: 3.11
fold change (FC) (Mus musculus): 3.1

SMILES: CN(c1ccc(-c2cc3cccnc3cc2O)nn1)C1CC(C)(C)NC(C)(C)C1
bioavailability [1]: 46%
clearance [2]: 35 mL/min/kg
logD [3]: 3.23
log(permeability) [4]: -4.5
AUC [5]: 1.17 µM·h
concentration at 7 h [6]: 68 nM
fold change (FC) (Mus musculus): 2.9

SMILES: CN(c1ccc(-c2ccc(-n3cc(CO)cn3)cc2O)nn1)C1CC(C)(C)NC(C)(C)C1
logD [3]: 2.16
log(permeability) [4]: -5.5

SMILES: COc1cc(C#N)ccc1-c1ccc(N(C)C2CC(C)(C)NC(C)(C)C2)nn1
fold change (FC) (Mus musculus): 2.3

SMILES: CN(c1ccc(-c2ccc(-n3ccc(N)n3)cc2O)nn1)C1CC(C)(C)NC(C)(C)C1
bioavailability [1]: 4%
clearance [2]: 16 mL/min/kg
logD [3]: 2.52
log(permeability) [4]: -5.2
AUC [5]: 0.092 µM·h
concentration at 7 h [6]: < 2.4 nM
fold change (FC) (Mus musculus): 2.8

SMILES: CN(c1ccc(-c2ccc(C#N)cc2O)nn1)C1CC(C)(C)NC(C)(C)C1
microsomal CLint at 1 µM [7]: 7 µL/min/mg
concentration at 7 h [20]: 2000 nM
half-life [8]: 4.5 h
logD [3]: 3.2
clearance [9]: 23 mL/min/kg
AUC [10]: 5.2 µM·h
bioavailability [11]: 37%
fold change (FC) (Mus musculus): 3.1

Second part, the compound after the results:

fold change (FC) (Mus musculus): 2.3
SMILES: CC1(C)CC(Nc2ccc(-c3ccc4ccccc4c3)nn2)CC(C)(C)N1

bioavailability [1]: 63%
clearance [2]: 25 mL/min/kg
logD [3]: 2.51
log(permeability) [4]: -4.9
AUC [5]: 3.03 µM·h
concentration at 7 h [6]: 914 nM
SMILES: CC1(C)CC(Oc2ccc(-c3ccc(-c4cn[nH]c4)cc3O)nn2)CC(C)(C)N1 [BRANAPLAM]

logD [3]: 1.2
SMILES: Oc1cc(-c2cn[nH]c2)ccc1-c1ccc(N2CCC3(CCCNC3)C2)nn1 (stereo not drawn)

logD [3]: 2.89
log(permeability) [4]: -5.3
SMILES: CC1(C)CC(Cc2ccc(-c3ccc(-c4cn[nH]c4)cc3O)nn2)CC(C)(C)N1

fold change (FC) (Mus musculus): 1
SMILES: CC1(C)CC(Nc2ccc(-c3cccc4ccccc34)nn2)CC(C)(C)N1

logD [3]: 0.58
SMILES: Oc1cc(-c2cn[nH]c2)ccc1-c1ccc(N2C[C@H]3CNC[C@H]3C2)nn1

logD [3]: 4.65
fold change (FC) (Mus musculus): 1.1
SMILES: CC1(C)CC(Oc2ccc(-c3ccc(-n4cccn4)cc3O)nn2)CC(C)(C)N1CC(F)(F)F

logD [3]: 0.69
SMILES: Oc1cc(-n2cccn2)ccc1-c1ccc(OC2CCNCC2)nn1

microsomal CLint at 1 µM [7]: 22.6 µL/min/mg
pKa [13]: 10
fold change (FC) (Homo sapiens): 1.5
solubility [14]: > 1000 µM
clearance [15]: 113 mL/min/kg
logD [3]: 2.67
AUC(0-t) [16]: 0.4 µM·h
concentration [17]: < 2.7 nM
microsomal CLint at 1 µM [18]: 23.5 µL/min/mg
bioavailability [19]: 18%
fold change (FC) (Mus musculus): 2.5
SMILES: CC1(C)CC(Nc2ccc(-c3cc4ccccc4s3)nn2)CC(C)(C)N1

pKa [13]: 10.1
logD [3]: 2.79
SMILES: CC1(C)CC(Oc2ccc(-c3ccc(-n4cccn4)cc3O)nn2)CC(C)(C)N1

pKa [13]: 5.89
logD [3]: 2.59
fold change (FC) (Mus musculus): 1.2
SMILES: Oc1cc(-n2cccn2)ccc1-c1ccc(OC2CCNCC2(F)F)nn1 (stereo not drawn)
